Test results taken from ChEMBL document CHEMBL1123866, “Benzimidazole derivatives with atypical antiinflammatory activity” (J Med Chem, 1987).

The compounds below were run on Rattus norvegicus (assay: Antiinflammatory activity was evaluated for the compound in rat adjuvant arthritis model and the percent of inhibition was determined at 1 mg/kg dose administered orally). Conditions: po, read-out: Inhibition.

**Q.** `COc1ccc2c(c1)c(CC(=O)O)c(C)n2C(=O)c1ccc(Cl)cc1` [INDOMETHACIN] was tested. Which inhibition in vivo at 1 mg/kg did it give?
**A.** The inhibition in vivo at 1 mg/kg was 69%.

The compounds below were run on Rattus norvegicus (assay: Antiinflammatory activity was evaluated for the compound in rat adjuvant arthritis model and the percent of inhibition was determined at 50 mg/kg dose administered orally). Conditions: route oral.
Assay type: functional
How it was run: (§1)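 Rats, ten per group, were dosed orally with a suspension in 1% acacia in distilled water, starting immediately after adjuvant injection and then once daily for 14 days in total. Foot volume of the noninjected hind paw was measured by mercury displacement to the lateral malleolus 24 h after the final dose. Percent inhibition of swelling was calculated against untreated arthritic controls.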

**Q.** `Cc1ccc2[nH]c(S(=O)(=O)CC(F)(F)F)nc2c1` was tested. Which inhibition in vivo at 50 mg/kg did it give?
**A.** Its inhibition in vivo at 50 mg/kg is 72%.

Each compound was assayed on Rattus norvegicus (assay: Anti-inflammatory activity (% inhibition of paw swelling)in rat adjuvant arthritis model at 25 mg/kg oral dose). Conditions: not given.
Assay type: functional
How it was run: as §1

**Q.** Which inhibition in vivo at 25 mg/kg does the source give for `CCc1ccc2[nH]c(S(=O)(=O)CC(F)(F)F)nc2c1` here?
**A.** Its inhibition in vivo at 25 mg/kg is 34%.

**Q.** For `O=S(=O)(CC(F)(F)F)c1nc2cc(Cl)ccc2[nH]1`, which inhibition in vivo at 25 mg/kg is on record?
**A.** Its inhibition in vivo at 25 mg/kg is 28%.

**Q.** With `O=S(=O)(c1nc2cc(Cl)ccc2[nH]1)C(F)(F)C(F)(F)C(F)(F)F` as the compound, how does the inhibition in vivo at 25 mg/kg read?
**A.** The inhibition in vivo at 25 mg/kg was 0%.

**Q.** Which inhibition in vivo at 25 mg/kg does the source give for `CC(C)Cc1ccc(C(C)C(=O)O)cc1` (stereo not drawn) [IBUPROFEN] here?
**A.** The inhibition in vivo at 25 mg/kg was 73%.

**Q.** Which inhibition in vivo at 25 mg/kg does the source give for `O=S(=O)(CC(F)(F)F)c1nc2ccccc2[nH]1` here?
**A.** Its inhibition in vivo at 25 mg/kg is 52%.

**Q.** With `COC(=O)c1ccc2[nH]c(S(=O)(=O)CC(F)(F)F)nc2c1` as the compound, how does the inhibition in vivo at 25 mg/kg read?
**A.** The inhibition in vivo at 25 mg/kg was 11%.

**Q.** How did the inhibition in vivo at 25 mg/kg turn out when `O=S(=O)(CC(F)(F)F)c1nc2cc(Cl)c(Cl)cc2[nH]1` was run?
**A.** Its inhibition in vivo at 25 mg/kg is 24%.

**Q.** `O=S(=O)(CC(F)(F)F)c1nc2cc(F)ccc2[nH]1` was tested. Which inhibition in vivo at 25 mg/kg did it give?
**A.** The inhibition in vivo at 25 mg/kg was 43%.

**Q.** `Cc1cc2nc(S(=O)(=O)CC(F)(F)F)[nH]c2cc1C` was tested. Which inhibition in vivo at 25 mg/kg did it give?
**A.** Its inhibition in vivo at 25 mg/kg is 18%.

**Q.** `Cc1ccc2[nH]c(S(=O)(=O)CC(F)(F)F)nc2c1` was tested. Which inhibition in vivo at 25 mg/kg did it give?
**A.** Its inhibition in vivo at 25 mg/kg is 52%.

**Q.** How did the inhibition in vivo at 25 mg/kg turn out when `CCS(=O)(=O)c1nc2cc(C)ccc2[nH]1` was run?
**A.** The inhibition in vivo at 25 mg/kg was 17%.

**Q.** Which inhibition in vivo at 25 mg/kg does the source give for `CCCc1ccc2[nH]c(S(=O)(=O)CC(F)(F)F)nc2c1` here?
**A.** Its inhibition in vivo at 25 mg/kg is 0%.

**Q.** How did the inhibition in vivo at 25 mg/kg turn out when `Cc1ccc2[nH]c(S(=O)(=O)C(F)(F)C(F)(F)F)nc2c1` was run?
**A.** Its inhibition in vivo at 25 mg/kg is 8%.

**Q.** How did the inhibition in vivo at 25 mg/kg turn out when `Cc1cc2[nH]c(S(=O)(=O)CC(F)(F)F)nc2cc1F` was run?
**A.** Its inhibition in vivo at 25 mg/kg is 44%.

**Q.** For `O=S(=O)(c1nc2cc(Cl)ccc2[nH]1)C(F)(F)C(F)(F)F`, which inhibition in vivo at 25 mg/kg is on record?
**A.** Its inhibition in vivo at 25 mg/kg is 0%.

**Q.** `O=S(=O)(CC(F)(F)F)c1nc2cc(C(F)(F)F)ccc2[nH]1` was tested. Which inhibition in vivo at 25 mg/kg did it give?
**A.** Its inhibition in vivo at 25 mg/kg is 0%.
